A value given as a limit tells only on which side of the number the result lay.

Consider 29 compounds from ChEMBL document CHEMBL2375253, “Discovery of novel 2,6-disubstituted pyridazinone derivatives as acetylcholinesterase inhibitors” (Eur J Med Chem, 2013).

For one test, the target named is T1, Acetylcholinesterase (Rattus norvegicus, UniProt P37136).
T1 sequence (P37136 whole entry): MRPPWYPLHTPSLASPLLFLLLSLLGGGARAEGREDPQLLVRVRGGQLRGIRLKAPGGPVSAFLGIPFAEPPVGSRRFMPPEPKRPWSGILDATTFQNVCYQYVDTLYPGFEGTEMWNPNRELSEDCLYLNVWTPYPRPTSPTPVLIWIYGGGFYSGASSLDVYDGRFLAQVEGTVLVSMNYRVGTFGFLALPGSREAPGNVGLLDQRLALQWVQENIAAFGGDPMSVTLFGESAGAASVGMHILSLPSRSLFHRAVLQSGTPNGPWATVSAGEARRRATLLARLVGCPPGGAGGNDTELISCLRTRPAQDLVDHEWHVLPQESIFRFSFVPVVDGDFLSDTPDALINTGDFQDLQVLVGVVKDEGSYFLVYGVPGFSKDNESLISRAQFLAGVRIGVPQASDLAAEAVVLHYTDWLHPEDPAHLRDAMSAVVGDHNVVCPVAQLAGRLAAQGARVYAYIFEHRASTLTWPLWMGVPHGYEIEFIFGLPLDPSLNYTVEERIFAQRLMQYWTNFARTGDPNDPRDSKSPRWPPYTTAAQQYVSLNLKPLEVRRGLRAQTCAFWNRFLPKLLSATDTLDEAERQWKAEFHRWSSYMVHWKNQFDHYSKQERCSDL
As to the kind of experiment: Inhibition of AChE in rat cerebral cortex homogenates using acetylthiocholine iodide as substrate after 8 mins by Ellman's spectrophotometric method. The test is classed as tissue-based. An outline of the steps: (§1)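 Ellman colorimetric assay. Compounds were dissolved in DMSO to 10 mM and diluted in double-distilled water. Each mixture held compound, phosphate buffer ([…]) and enzyme with substrate. For AChE, rat cerebral cortex homogenate was used with acetylthiocholine iodide (2 mM solution). For BuChE, rat serum was used with S-butyrylthiocholine iodide (2 mM solution). Incubated 8 min, stopped with 3% SDS, then 0.2% DTNB added. Absorbance read at 440 nm, duplicates.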

The species named for the next test is Rattus norvegicus. Briefly: Selectivity ratio of IC50 for rat serum BuChE to IC50 for AChE in rat cerebral cortex homogenates. Type of test: tissue-based.
The target in another test is Butyrylcholinesterase (Rattus norvegicus, UniProt Q9JKC1). Briefly: Inhibition of rat serum BuChE using S-butyrylthiocholine iodide as substrate after 8 mins by Ellman's spectrophotometric method. The essentials:
as §1

Sequence of Butyrylcholinesterase (Q9JKC1 whole entry): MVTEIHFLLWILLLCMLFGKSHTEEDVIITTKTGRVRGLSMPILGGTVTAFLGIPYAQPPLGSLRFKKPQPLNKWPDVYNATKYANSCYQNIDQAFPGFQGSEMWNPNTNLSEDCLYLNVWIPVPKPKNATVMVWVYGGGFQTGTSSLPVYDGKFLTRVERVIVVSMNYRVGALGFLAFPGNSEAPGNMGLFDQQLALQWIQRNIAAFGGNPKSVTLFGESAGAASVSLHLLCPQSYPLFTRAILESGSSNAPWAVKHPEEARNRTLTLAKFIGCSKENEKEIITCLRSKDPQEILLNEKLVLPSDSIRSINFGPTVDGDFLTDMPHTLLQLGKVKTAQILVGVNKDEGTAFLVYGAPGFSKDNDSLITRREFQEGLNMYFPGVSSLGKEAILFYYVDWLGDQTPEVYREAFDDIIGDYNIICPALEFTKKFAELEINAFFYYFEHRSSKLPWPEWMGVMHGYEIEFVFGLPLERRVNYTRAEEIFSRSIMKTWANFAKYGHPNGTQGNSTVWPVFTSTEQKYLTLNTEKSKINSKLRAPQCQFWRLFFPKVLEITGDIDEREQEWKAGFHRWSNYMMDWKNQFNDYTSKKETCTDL

Regarding `CCN(CC)C(=O)C1CCN(C(=O)Nc2cccc(Cn3nc(Nc4ccccc4C(C)C)ccc3=O)c2)CC1`, the IC50 at Acetylcholinesterase (read-out: IC50) was 1500 nM. Consider `CCN(C)C(=O)C1CCN(C(=O)Nc2cccc(Cn3nc(Nc4ccccc4C)ccc3=O)c2)CC1`, for which the Ratio IC50 in the test filed under Rattus norvegicus is more than 84. The IC50 on Butyrylcholinesterase was more than 40000 nM; at Acetylcholinesterase (read-out: IC50) it was 473 nM. Regarding `CCN(CC)C(=O)C1CCN(C(=O)Nc2cccc(Cn3nc(Nc4ccccc4C(F)(F)F)ccc3=O)c2)CC1`, the IC50 at Acetylcholinesterase (read-out: IC50) worked out at 119 nM.

For `CCN(CC)C(=O)C1CCN(C(=O)Nc2cccc(Cn3nc(-c4ccccc4C)ccc3=O)c2)CC1`, the IC50 at Acetylcholinesterase (read-out: IC50) was found to be 2610 nM. In the case of `CCN(CC)C(=O)C1CCN(C(=O)Nc2cccc(Cn3nc(-c4ccccc4)ccc3=O)c2)CC1`, in the test filed under Rattus norvegicus, the Ratio IC50 was more than 24. In addition, the figures for the IC50 at Butyrylcholinesterase and at Acetylcholinesterase (read-out: IC50) were more than 40000 nM and 1660 nM, respectively. For `CCN(CC)C(=O)C1CCN(C(=O)Nc2cccc(Cn3nc(-c4cccc(Br)c4)ccc3=O)c2)CC1`, the IC50 on Acetylcholinesterase (read-out: IC50) worked out at 623 nM. `CCN(CC)C(=O)C1CCN(C(=O)Nc2cccc(Cn3nc(-c4cccc(C)c4)ccc3=O)c2)CC1`: at Acetylcholinesterase (read-out: IC50), the IC50 came to 746 nM.

On to `CCN(CC)C(=O)C1CCN(C(=O)Nc2cccc(Cn3nc(-c4ccc(C)cc4)ccc3=O)c2)CC1`, for which the IC50 at Acetylcholinesterase (read-out: IC50) stood at 2010 nM. On the same count and under the same terms, next, `c1ccc(CN2CCC(CCN=c3cc4c(n[nH]3)-c3ccccc3C4)CC2)cc1`: 10 nM. On to `CCN(C(=O)C1CCN(C(=O)Nc2cccc(Cn3nc(Nc4ccccc4C)ccc3=O)c2)CC1)C(C)C`, for which the Ratio IC50 in the test filed under Rattus norvegicus came out at 196. The IC50 on Butyrylcholinesterase stood at 5500 nM; on Acetylcholinesterase (read-out: IC50), 28 nM. Take `CCN(CC)C(=O)C1CCN(C(=O)Nc2cccc(Cn3nc(Nc4ccc(C)cc4)ccc3=O)c2)CC1`: at Acetylcholinesterase (read-out: IC50), the IC50 stood at 19800 nM. For the compound `CCN(CC)C(=O)C1CCN(C(=O)Nc2cccc(Cn3nc(Nc4ccc(C(F)(F)F)cc4)ccc3=O)c2)CC1`, the IC50 on Acetylcholinesterase (read-out: IC50) came to 4840 nM. On to `Cc1ccccc1Nc1ccc(=O)n(Cc2cccc(NC(=O)N3CCC(C(=O)N4CCOCC4)CC3)c2)n1`, for which the IC50 result against Acetylcholinesterase is “Not Active”.

Turning to `CCN(CC)C(=O)C1CCN(C(=O)Nc2cccc(Cn3nc(-c4cccc5ccccc45)ccc3=O)c2)CC1`, the Ratio IC50 in the test listed under Rattus norvegicus is more than 212. The IC50 against Butyrylcholinesterase was more than 40000 nM; at Acetylcholinesterase (read-out: IC50), 188 nM. Consider `Cc1ccccc1Nc1ccc(=O)n(Cc2cccc(NC(=O)N3CCC(C(=O)N(C(C)C)C(C)C)CC3)c2)n1`, for which the IC50 on Acetylcholinesterase (read-out: IC50) turned out to be 116 nM. Still for that read-out and setting: for `CCN(CC)C(=O)C1CCN(C(=O)Nc2cccc(Cn3nc(-c4cccc(C#N)c4)ccc3=O)c2)CC1` the value was 220 nM; for `c1ccc(CN2CCC(CCNc3cc4c(nn3)-c3ccccc3CC4)CC2)cc1`, 39 nM. As for `CCN(CC)C(=O)C1CCN(C(=O)Nc2cccc(Cn3nc(Nc4ccccc4C)ccc3=O)c2)CC1`, in the test filed under Rattus norvegicus, the Ratio IC50 was more than 816. For the same compound, the IC50 on Butyrylcholinesterase is more than 40000 nM; on Acetylcholinesterase (read-out: IC50), 49 nM. On to `Cc1ccccc1Nc1ccc(=O)n(Cc2cccc(NC(=O)N3CCC(C(=O)N(C)C)CC3)c2)n1`, for which the IC50 at Acetylcholinesterase (read-out: IC50) is 7600 nM. Turning to `CCN(CC)C(=O)C1CCN(C(=O)Nc2cccc(Cn3nc(Nc4c(C)cccc4C)ccc3=O)c2)CC1`, the IC50 at Acetylcholinesterase (read-out: IC50) came out at 607 nM. Still for that read-out and setting: for `CCc1ccccc1Nc1ccc(=O)n(Cc2cccc(NC(=O)N3CCC(C(=O)N(CC)CC)CC3)c2)n1` the value was 188 nM; for `CCN(CC)C(=O)C1CCN(C(=O)Nc2cccc(Cn3ncccc3=O)c2)CC1`, 4900 nM; for `CCN(CC)C(=O)C1CCN(C(=O)Nc2cccc(Cn3nc(Nc4cccc(C(F)(F)F)c4)ccc3=O)c2)CC1`, 135 nM.

Consider `CCN(CC)C(=O)C1CCN(C(=O)Nc2cccc(Cn3nc(Nc4cccc5ccccc45)ccc3=O)c2)CC1`, for which the IC50 on Acetylcholinesterase (read-out: IC50) was determined as 126 nM. Still for that read-out and setting: for `CCN(CC)C(=O)C1CCN(C(=O)Nc2cccc(Cn3nc(Nc4cccc(C)c4)ccc3=O)c2)CC1` the value was 1420 nM. For `Cc1ccccc1Nc1ccc(=O)n(Cc2cccc(NC(=O)N3CCC(C(=O)N(C)C(C)C)CC3)c2)n1`, the Ratio IC50 in the test listed under Rattus norvegicus came out at 217. For the same compound, the IC50 against Butyrylcholinesterase worked out at 10000 nM; on Acetylcholinesterase (read-out: IC50), 46 nM.

`CCN(CC)C(=O)C1CCN(C(=O)Nc2cccc(Cn3nc(-c4cccc(Cl)c4)ccc3=O)c2)CC1`: the IC50 on Acetylcholinesterase (read-out: IC50) came to 648 nM. With `CCN(CC)C(=O)C1CCN(C(=O)Nc2cccc(Cn3nc(Nc4ccccc4)ccc3=O)c2)CC1`, the Ratio IC50 in the test filed under Rattus norvegicus is more than 12. The results for the IC50 on Butyrylcholinesterase and at Acetylcholinesterase (read-out: IC50) were more than 40000 nM and 3280 nM, respectively.

On to `CCN(CC)C(=O)C1CCN(C(=O)Nc2cccc(Cn3nc(-c4ccc5ccccc5c4)ccc3=O)c2)CC1`, for which, at Acetylcholinesterase (read-out: IC50), the IC50 stood at 462 nM.
